From ChEMBL document CHEMBL2331445, “Chemical, biochemical and microbiological properties of a brominated nitrovinylfuran with broad-spectrum antibacterial activity” (Bioorg Med Chem, 2013)
≈ marks a conversion by molar mass, not a printed value. Calls of active or inactive are those of the source. No cut-off for these calls is given here.

Tests used:
[1] = Cytotoxicity against human SW707 cells after 72 hrs by crystal violet staining method; assay type: ADME, cell-based; conditions: SW707, 72 h
[2] = tested on: CAPAN-1; assay: Cytotoxicity against human Capan1 cells after 72 hrs by crystal violet staining method; assay type: ADME, cell-based; conditions: CAPAN-1, 72 h
[3] = tested on: Ca-Ski; assay: Cytotoxicity against human CaSki cells after 72 hrs by crystal violet staining method; assay type: ADME, cell-based
[4] = tested on: Calu-6; assay: Cytotoxicity against human Calu6 cells after 72 hrs by crystal violet staining method; assay type: ADME, cell-based; conditions: Calu-6, 72 h
[5] = tested on: MeWo; assay: Cytotoxicity against human MeWo cells after 72 hrs by crystal violet staining method; assay type: ADME, cell-based
[6] = tested on: A-431; assay: Cytotoxicity against human A431 cells after 72 hrs by crystal violet staining method; assay type: ADME, cell-based; conditions: A-431, 72 h
[7] = Cytotoxicity against human Flow 2002 cells after 72 hrs by crystal violet staining method; assay type: ADME, cell-based; conditions: Flow 2002, 72 h
[8] = tested on: HaCaT; assay: Cytotoxicity against human HaCaT cells after 72 hrs by crystal violet staining method; assay type: ADME, cell-based
[9] = tested on: Staphylococcus aureus; assay: microbe, parasite or virus in culture; assay type: functional; conditions: NCTC 10442
[10] = tested on: Staphylococcus aureus; assay: microbe, parasite or virus in culture; assay type: functional; conditions: ATCC 25923
[11] = Inhibition of Staphylococcus aureus MurA2 expressed in Escherichia coli BL21(lambdaDE3) using UNAG and PEP as substrate incubated for 10 mins prior to PEP addition measured after 60 mins by spectrophotometric analysis
[12] = Inhibition of Pseudomonas aeruginosa MurA expressed in Escherichia coli BL21(lambdaDE3) using UNAG and PEP as substrate incubated for 10 mins prior to PEP addition measured after 60 mins by spectrophotometric analysis
[13] = target: UDP-N-acetylglucosamine 1-carboxyvinyltransferase (Escherichia coli K-12, UniProt P0A749, C115D); assay: Inhibition of Escherichia coli MurA C115D mutant expressed in Escherichia coli BL21(lambdaDE3) using UNAG and PEP as substrate incubated for 10 mins prior to PEP addition measured after 60 mins by spectrophotometric analysis
[14] = target: UDP-N-acetylglucosamine 1-carboxyvinyltransferase (Escherichia coli K-12, UniProt P0A749); assay: Inhibition of Escherichia coli MurA expressed in Escherichia coli BL21(lambdaDE3) using UNAG and PEP as substrate incubated for 10 mins prior to PEP addition measured after 60 mins by spectrophotometric analysis
[15] = tested on: Pseudomonas aeruginosa; assay: microbe, parasite or virus in culture; assay type: functional; conditions: ATCC 27853
[16] = tested on: Escherichia coli; assay: microbe, parasite or virus in culture; assay type: functional; conditions: ATCC 25922
[17] = Induction of GSSG formation in citrate buffer at 100 uM by RP-LC/MS analysis
[18] = Induction of GSH-adduct formation in citrate buffer at100 uM by RP-LC/MS analysis; conditions: 100 µM
[19] = tested on: Dengue virus; conditions: at 50 µM
[20] = target: Prothrombin (Homo sapiens) (UniProt P00734); conditions: at 25 µM
[21] = target: Methionine aminopeptidase 2 (Homo sapiens) (UniProt P50579); conditions: at 10 µM
[22] = target: Methionine aminopeptidase 1 (Homo sapiens) (UniProt P53582); conditions: at 10 µM
[23] = tested on: Escherichia coli; conditions: at 10 µM
[24] = tested on: UDP-N-acetylglucosamine 1-carboxyvinyltransferase (Escherichia coli K-12), P0A749 [C115D]; assay: Inhibition of Escherichia coli MurA C115D mutant expressed in Escherichia coli BL21(lambdaDE3) using UNAG and PEP as substrate at 50 to 500 uM incubated for 30 mins by 2,2'-dithiopyridine based spectrophotometric analysis
In short: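 MurA (wild-type or C115D) was incubated with test compound at an equimolar ratio or 10-fold excess in 50 mM Tris pH 7.8 at room temperature for 30 min. 2,2'-Dithiodipyridine was then added in 0.5 M citrate pH 4 with 6 M urea for 30 min and quenched with 4% TFA. 2-Thiopyridone was measured by HPLC at 342 nm against a compound-free control.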

[25] = target: UDP-N-acetylglucosamine 1-carboxyvinyltransferase (Escherichia coli K-12) (UniProt P0A749); conditions: 100 nM
[26] = target: UDP-N-acetylglucosamine 1-carboxyvinyltransferase (Escherichia coli K-12) (UniProt P0A749); conditions: 200 nM

Sequence of UDP-N-acetylglucosamine 1-carboxyvinyltransferase (Escherichia coli K-12, UniProt P0A749) (P0A749 whole entry): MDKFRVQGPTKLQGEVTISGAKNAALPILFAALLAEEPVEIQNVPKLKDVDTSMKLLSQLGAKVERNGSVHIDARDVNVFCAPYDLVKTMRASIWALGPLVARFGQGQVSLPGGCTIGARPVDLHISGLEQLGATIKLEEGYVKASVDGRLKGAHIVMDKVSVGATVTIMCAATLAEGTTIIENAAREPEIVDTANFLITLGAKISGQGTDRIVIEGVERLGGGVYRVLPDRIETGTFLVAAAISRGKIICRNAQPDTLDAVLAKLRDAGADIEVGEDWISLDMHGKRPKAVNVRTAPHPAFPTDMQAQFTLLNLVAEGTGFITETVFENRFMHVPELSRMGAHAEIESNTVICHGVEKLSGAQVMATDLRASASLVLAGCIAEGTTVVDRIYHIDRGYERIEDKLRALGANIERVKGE
Sequence of UDP-N-acetylglucosamine 1-carboxyvinyltransferase (Escherichia coli K-12, UniProt P0A749, C115D) (P0A749 whole entry C115D): as the sequence (P0A749 whole entry) above, with C115D counted along it
Sequence of Methionine aminopeptidase 2 (Homo sapiens) (P50579 2-478 limits assumed): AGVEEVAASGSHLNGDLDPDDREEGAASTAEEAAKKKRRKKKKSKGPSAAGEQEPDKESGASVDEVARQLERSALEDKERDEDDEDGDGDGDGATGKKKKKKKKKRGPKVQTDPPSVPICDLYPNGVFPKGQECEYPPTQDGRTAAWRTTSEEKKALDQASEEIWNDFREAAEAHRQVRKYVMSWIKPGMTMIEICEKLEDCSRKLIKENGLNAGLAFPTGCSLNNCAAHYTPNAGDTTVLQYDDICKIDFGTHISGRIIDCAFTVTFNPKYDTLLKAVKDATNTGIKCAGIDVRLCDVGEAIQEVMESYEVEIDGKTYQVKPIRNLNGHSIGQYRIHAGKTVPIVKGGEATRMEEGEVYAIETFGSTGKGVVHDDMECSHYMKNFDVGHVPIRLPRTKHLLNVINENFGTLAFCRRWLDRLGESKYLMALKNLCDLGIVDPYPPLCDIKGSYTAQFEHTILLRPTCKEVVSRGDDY
Sequence of UDP-N-acetylglucosamine 1-carboxyvinyltransferase (Escherichia coli K-12) (P0A749 whole entry): as the sequence (P0A749 whole entry) above
Sequence of UDP-N-acetylglucosamine 1-carboxyvinyltransferase (Escherichia coli K-12), P0A749 [C115D] (P0A749 whole entry C115D): as the sequence (P0A749 whole entry) above, with C115D counted along it

SMILES	IC50 [1]	IC50 [2]	IC50 [3]	IC50 [4]	IC50 [5]	IC50 [6]	IC50 [7]	IC50 [8]	MIC [9]	MIC [10]	IC50 ([11]; read-out: IC50)	IC50 ([12]; read-out: IC50)	MIC [15]	MIC [16]	inhibition [19]	inhibition [20]	inhibition [21]	inhibition [22]	inhibition [23]	IC50 [13]	other results
O=[N+]([O-])CBr [BROMO(NITRO)METHANE]	73 µM	69 µM	99 µM	23 µM	40 µM	38 µM	14 µM	25 µM	2 µg/mL (≈ 14.3 µM)	2 µg/mL (≈ 14.3 µM)	6.2 µM	4 µM	0.5 µg/mL (≈ 3.57 µM)	1 µg/mL (≈ 7.15 µM)	inactive	inactive	22%	inactive	85%	–	IC50 ([13]; read-out: IC50): 7.8 µM; IC50 ([14]; read-out: IC50): 4.6 µM; Activity [17]: Not Active; Activity [18]: Active
C=C1C(=O)O[C@@H]2/C=C(\CO)CC/C=C(\C)C[C@H](OC(=O)C(=C)[C@H](O)CO)[C@@H]12 [CNICIN]	≥ 100 µM	93 µM	≥ 100 µM	44 µM	≥ 100 µM	27 µM	82 µM	80 µM	> 32 µg/mL	> 32 µg/mL	20.4 µM	10.3 µM	> 32 µg/mL	> 32 µg/mL	inactive	inactive	9%	inactive	inactive	Not Active	–
C[C@@H]1O[C@@H]1P(=O)(O)O [FOSFOMYCIN]	≥ 100 µM	≥ 100 µM	≥ 100 µM	≥ 100 µM	≥ 100 µM	≥ 100 µM	≥ 100 µM	≥ 100 µM	4 µg/mL (≈ 29 µM)	4 µg/mL (≈ 29 µM)	1.1 µM	10.5 µM	1 µg/mL (≈ 7.24 µM)	2 µg/mL (≈ 14.5 µM)	inactive	inactive	inactive	inactive	inactive	Not Active	IC50 ([14]; read-out: IC50): 0.1 µM; inhibition [24]: inactive; inhibition [25]: tde; inhibition [26]: inactive
C[N+](=O)[O-] [NITROMETHANE]	≥ 100 µM	≥ 100 µM	≥ 100 µM	≥ 100 µM	≥ 100 µM	≥ 100 µM	≥ 100 µM	≥ 100 µM	> 32 µg/mL	8 µg/mL (≈ 131 µM)	–	–	8 µg/mL (≈ 131 µM)	32 µg/mL (≈ 524 µM)	inactive	inactive	inactive	inactive	inactive	Not Active	IC50 [11]: Not Active; IC50 [12]: Not Active; IC50 [14]: Not Active
